# Screens (PubChem BioAssay)
# An excerpt weighted towards active compounds, which were near 1.4% of everything screened.
# Tb MetRS inh: Trypanosoma brucei MetRS inhibition; purified T. brucei MetRS, ATP depletion, Kinase-Glo luminescence; inhibition, % at 11.9 µM; 360,000 compounds, 0.4% hits;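 active = inhibition above a per-plate cutoff of the control wells' mean inhibition plus 3 SD, cut at about 5.5% in these data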;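 note: 0% = DMSO wells median and 100% = median of wells with control inhibitor compound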
#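 Measured by: Kinase-Glo luciferase luminescence reporting remaining unconsumed ATP. Material: purified T. brucei MetRS enzyme. Doses: 11.9 µM compound single dose, 0.9% DMSO. Medium: HEPES buffer containing pyrophosphatase, BSA, spermine, DTT. Times: 15 min preincubation, 2 h reaction, all 25 °C. Reagent: methionine, ATP and bulk E. coli tRNA.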
# CAL PDZ FP-1: blocks peptide binding to the human CAL PDZ domain; Q9HD26; purified CAL PDZ, TMR-peptide fluorescence polarization, 1 h; inhibition, % at 24.9 µM; 300,000 compounds, 0.92% hits; AID 602252;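 active = mean inhibition of at least 30% with at least half of replicates also reaching 30%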;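 note: 0% = DMSO neutral control and 100% = excess unlabeled competitor peptide PRC23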
# PvdQ acylase: blocks Pseudomonas aeruginosa PvdQ acylase activity; inhibition, % at 10 µM; 340,000 compounds, 0.063% hits; purified PvdQ acylase, fluorescence plate reader; AID 488965; in the data active = inhibition above about 30%, passing the limit was not always enough;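 note: 0% = vehicle neutral wells and 100% = reference inhibitor wells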
# CDK5 inh: inhibitors of human CDK5/p35 kinase | Recombinant CDK5/p35, ADP-Glo luminescence, 60 min | inhibition, % at 10 µM | 330,000 compounds, 0.01% hits | AID 488839;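 active = highest replicate inhibition of at least 50% and at least 75% of replicates reaching 50%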;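 note: plate controls were DMSO neutral control for no effect and GW8510 at 10 µM for full effect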
# Target sequence (Q00535 whole entry, looked up): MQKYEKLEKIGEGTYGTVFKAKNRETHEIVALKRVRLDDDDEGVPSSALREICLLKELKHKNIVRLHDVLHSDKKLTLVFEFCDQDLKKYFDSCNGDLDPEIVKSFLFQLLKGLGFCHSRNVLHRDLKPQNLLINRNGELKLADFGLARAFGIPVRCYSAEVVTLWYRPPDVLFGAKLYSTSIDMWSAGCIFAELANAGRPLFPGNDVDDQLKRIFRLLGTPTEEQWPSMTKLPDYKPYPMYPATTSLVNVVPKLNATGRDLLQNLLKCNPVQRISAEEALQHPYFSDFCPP
# Target sequence (Q15078 whole entry, looked up): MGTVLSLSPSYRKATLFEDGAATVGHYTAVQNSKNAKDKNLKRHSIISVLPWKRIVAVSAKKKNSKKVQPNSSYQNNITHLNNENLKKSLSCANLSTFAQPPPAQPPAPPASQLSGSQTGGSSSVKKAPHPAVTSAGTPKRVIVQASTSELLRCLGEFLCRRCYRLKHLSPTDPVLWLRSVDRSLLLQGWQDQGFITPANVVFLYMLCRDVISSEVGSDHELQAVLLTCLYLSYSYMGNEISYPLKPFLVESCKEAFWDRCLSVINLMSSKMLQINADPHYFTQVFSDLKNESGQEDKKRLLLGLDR
# Dyrk1A ADPGlo: inhibitors of rat Dyrk1A kinase | Q63470 | ADP-Glo luminescence, NFATc1 peptide | inhibition, % at 12.5 µM | 310,000 compounds, 0.43% hits | AID 504441; in the data active = inhibition above about 50%;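 note: plate controls were vehicle with enzyme for no effect and no enzyme for full effect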
# CAL PDZ FP-2: human CAL PDZ-peptide interaction inhibition; Q9HD26; purified CAL PDZ, TMR-peptide fluorescence polarization, 1 h; inhibition, % at 20 µM; 330,000 compounds, 0.02% hits;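 active = highest replicate inhibition of at least 40%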;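 note: plate controls were DMSO neutral control wells for no effect and unlabeled competitor peptide control wells for full effect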
#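 Test system: tagged CAL PDZ domain / Buffer or medium: sodium phosphate/NaCl buffer pH 7.4 with TCEP, IgG, Thesit / Reagent: TMR-labelled reporter peptide T*-PRC34 bound in PDZ groove / Compound dosing: single point, 20 µM / Schedule: 1 h incubation at room temperature before polarization reading / Technique: fluorescence polarization (mP) / Benchmarks: unlabelled peptide, DMSO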
# * = called active by the depositor; . = no result shown; + = active, no number.
SMILES,Tb MetRS inh,CAL PDZ FP-1,PvdQ acylase,CDK5 inh,Dyrk1A ADPGlo,CAL PDZ FP-2
CC1CCCCN1CCNC(=O)c1cc2c(=O)n(C)c3ccccc3c2n1C (stereo unspecified),-1,.,-3,1,50*,-2
CCN1CCCC1Cn1cnc2c([nH]c3ccc(C)cc32)c1=O (stereo unspecified),1,-2,-11,0,-1,-1
Cc1ccc(N/N=C(\C#N)C(=N)N2CCCCCC2)cc1,0,30*,-6,-2,0,1
COC(=O)Nc1ccc(S(=O)(=O)N2CCCCC2C(=O)O)cc1 (stereo unspecified),0,73*,-14,1,1,-1
COc1ccc(CCC(=O)OCC(=O)c2ccc[nH]2)cc1OC,0,-5,-21,-8,6,-1
COc1ccccc1CNc1ccc2nnc(CCNC(=O)c3ccccc3)n2n1,1,54*,-11,1,.,-2
CCOC(=O)c1ccc2[nH]c3c(c2c1)CCCCC3=O,0,37*,-10,-2,21,-2
COc1cc(C(=O)NNC(=O)c2ccc3c(c2)OCCO3)cc(OC)c1OC,0,92*,-21,-1,1,0
CCOC(=O)c1cc(C#N)c(N2CCN(C(=O)c3cccc(C(F)(F)F)c3)CC2)nc1C(F)(F)F,-1,65*,-2,-1,.,-2
CS(=O)(=O)N1CCN(C(=O)c2csc3ccccc23)CC1,1,-4,-9,-3,-14,-1
NC(=O)COC(=O)c1ccc(NS(=O)(=O)c2ccc3c(c2)OCCO3)cc1,0,76*,-11,-1,-3,-1
CCOC(=O)[C@]12CCC=C1N(Cc1ccc3c(c1)OCO3)C(=O)[C@H](CC(=O)N1CCN(C(=O)c3ccco3)CC1)C2,-1,.,.,.,.,.
N#C/C(=C\c1ccc(O)c(Br)c1)C(=O)NCc1ccccc1,0,-3,-2,2,86*,1
Cc1nc(NCCCN2CCOCC2)c2cnn(-c3ccccc3)c2n1,0,36*,-9,-1,0,-1
O=C(O)C1CCCN1c1nc(-c2ccc(Cl)c(Cl)c2)cc(C(F)(F)F)n1 (stereo unspecified),0,91*,-16,0,-2,-2
CO[C@@H]1CN(C)C(=O)c2cc(NS(=O)(=O)c3ccc(C)cc3)ccc2OC[C@H](C)N(Cc2nccs2)C[C@H]1C,0,.,.,.,.,.
CC(C)CN1C(=O)CSCC1(C)C(=O)NC(C)C (stereo unspecified),-1,.,.,.,.,.
COc1ccc(NC(=O)CC2C(=O)N(C)C(=S)N2Cc2ccc3c(c2)OCO3)cc1 (stereo unspecified),-1,-3,7,0,-6,0
CCCCCCCCN1C(=O)[C@H](CC(=O)N2CCN(C(=O)C3CC3)CC2)C[C@@]2(C(=O)OCC)CCCC=C12,0,.,.,.,.,.
COc1ccc(N2C(=O)CCC(C(=O)N3CCCCC3)C2c2ccc(OC)c(OC)c2)cc1 (stereo unspecified),0,13,0,1,-4,.
Cc1[nH]c(C)c(S(=O)(=O)Nc2ccc(F)cc2Cl)c1C(=O)N1CCCC1,3,-7,-6,1,-4,-1
C[C@@H]1CN([C@H](C)CO)C(=O)CCCn2cc(nn2)CO[C@H]1CN(C)S(=O)(=O)c1cccc(C#N)c1,0,.,.,.,.,.
COc1cc(C2C(C#N)=C(SC)NC3=C2C(=O)CCC3)ccc1O (stereo unspecified),1,89*,-14,-2,0,-1
Cc1ccccc1NS(=O)(=O)c1ccc2c(c1)CCC(=O)N2,-1,.,.,.,.,.
Cc1ccc(S(=O)(=O)N2CCC(C(=O)OCC(=O)Nc3cc(S(C)(=O)=O)ccc3Cl)CC2)cc1C,0,40*,-20,0,-2,6
SMILES,Tb MetRS inh,CAL PDZ FP-1,PvdQ acylase,CDK5 inh,Dyrk1A ADPGlo,CAL PDZ FP-2
CCCC(=O)N1CCC1(C)C(=O)Nc1cccc(F)c1 (stereo unspecified),0,.,.,.,.,.
COc1ccc(CCNc2nc(-c3ccccn3)cs2)cc1OC,0,49*,-18,-1,-2,-2
CCC(/C=C1\Sc2ccc(OC)cc2N1CC)=C\c1sc2ccc(OC)cc2[n+]1CCCS(=O)(=O)[O-],0,9,-7,4,2,-8
COc1cc(/C=C(\CC(=O)O)c2nc3ccccc3s2)ccc1OCC(=O)Nc1ccccc1F,0,133*,-8,1,4,-4
Oc1ccccc1CNc1cnc2ccccc2c1,-1,-2,12,8,.,-3
Cc1nc(NCCCn2ccnc2)c2ccccc2n1,0,0,-2,1,11,-3
O=C(CSc1nc2ncccc2[nH]1)NCc1ccco1,0,59*,-16,1,7,-1
Fc1ccc(-c2nc3c4ccccc4ccn3c2Cc2ccsc2)cc1,0,.,.,.,.,.
COc1cc(N)ccc1Cc1ccc(N)cc1OC,0,56*,-11,-1,.,.
CCc1noc(C)c1C(=O)Nc1ncc(C)s1,-1,35*,-8,-1,-4,-3
Cc1ccc(C(=O)N/N=C\c2ccccn2)cn1,0,+,-8,0,-1,-1
Cc1ccc(S(=O)(=O)C[C@@H]2OC[C@H](C(C)C)N2S(=O)(=O)c2ccc(C)cc2)cc1,0,.,.,.,.,.
Cc1cc(C)cc(C(O)c2ncc(-c3ccccc3C(F)(F)F)[nH]2)c1 (stereo unspecified),1,.,.,.,.,.
Cc1cc(C)n(CC(=O)c2cccc([N+](=O)[O-])c2)n1,0,36*,-21,2,.,-1
Cc1ccc(CN2C(=O)c3ccccc3NC2c2ccccn2)cc1 (stereo unspecified),0,58*,-9,1,3,0
COC(=O)[C@]12CCCCC=C1N(Cc1ccc3c(c1)OCO3)C(=O)[C@H](CC(=O)NCC13CC4CC(CC(C4)C1)C3)C2,-1,.,.,.,.,.
S=C(NCc1ccccc1)NCc1ccccc1,1,-1,-9,1,-4,-3
C=C1C2=C(C(=O)N1OC)[C@@H](O)[C@@](C)(O)[C@@H](CCCCC)O2,0,.,.,.,.,.
Cc1ccc(C(=O)CSc2nnc(C3CC3)n2C2CC2)s1,0,63*,-18,-1,-5,0
O=C(NCc1ccccc1)c1ccc(NC(=O)C2CC2)cc1,0,0,-9,0,13,-1
CCCNS(=O)(=O)c1ccc(OC)c(Cl)c1Cl,1,-7,39*,1,1,0
